According to ChEMBL document CHEMBL1138921, “Discovery of 3,5-bis(trifluoromethyl)benzyl L-arylglycinamide based potent CCR2 antagonists” (Bioorg Med Chem Lett, 2006):
One block for each compound: values may come before it.

Experiments:
[1] = biological target: T1, C-C chemokine receptor type 2 (Homo sapiens, UniProt P41597); assay: Antagonist activity against CCR2 assessed as inhibition of MCP1-induced calcium flux in human monocytes; format: functional, cell-based
[2] = biological target: C-C chemokine receptor type 5 (Homo sapiens, UniProt P51681)
[3] = Clearance in rat; format: ADME, organism-based; details: in vivo
[4] = biological target: C-C chemokine receptor type 8 (Homo sapiens, UniProt P51685); assay: Binding affinity to CCR8
[5] = biological target: T2, Neuromedin-K receptor (Homo sapiens) (UniProt P29371); assay: (§1) Binding affinity to human NK3 receptor
T2 sequence (whole entry): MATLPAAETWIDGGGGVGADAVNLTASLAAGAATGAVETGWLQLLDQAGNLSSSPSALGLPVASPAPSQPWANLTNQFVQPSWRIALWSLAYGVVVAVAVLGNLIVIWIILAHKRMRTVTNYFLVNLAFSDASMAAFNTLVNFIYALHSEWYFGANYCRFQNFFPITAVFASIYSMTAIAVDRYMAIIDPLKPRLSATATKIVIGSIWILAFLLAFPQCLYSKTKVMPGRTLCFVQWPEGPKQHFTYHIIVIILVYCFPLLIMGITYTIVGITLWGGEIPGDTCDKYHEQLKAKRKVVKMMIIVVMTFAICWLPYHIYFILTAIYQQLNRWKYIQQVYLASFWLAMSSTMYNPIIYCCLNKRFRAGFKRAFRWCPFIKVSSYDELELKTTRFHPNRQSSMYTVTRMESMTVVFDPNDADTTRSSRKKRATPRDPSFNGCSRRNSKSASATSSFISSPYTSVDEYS

[6] = biological target: T3, Neuromedin-K receptor (Homo sapiens, UniProt P29371); assay: as §1
T3 sequence (P29371 whole entry): T2 sequence (whole entry)

[7] = biological target: T4, C-C chemokine receptor type 4 (Homo sapiens, UniProt P51679); assay: (§2) Binding affinity to CCR4
T4 sequence (P51679 whole entry): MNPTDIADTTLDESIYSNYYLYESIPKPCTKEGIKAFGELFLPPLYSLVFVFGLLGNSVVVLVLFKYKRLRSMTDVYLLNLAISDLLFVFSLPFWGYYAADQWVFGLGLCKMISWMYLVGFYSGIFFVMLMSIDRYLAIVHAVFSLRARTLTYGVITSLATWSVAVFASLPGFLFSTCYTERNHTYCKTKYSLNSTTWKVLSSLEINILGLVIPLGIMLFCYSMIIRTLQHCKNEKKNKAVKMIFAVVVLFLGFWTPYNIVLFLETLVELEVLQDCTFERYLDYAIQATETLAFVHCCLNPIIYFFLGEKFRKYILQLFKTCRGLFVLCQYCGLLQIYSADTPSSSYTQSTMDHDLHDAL

[8] = biological target: T5, C-C chemokine receptor type 4 (Homo sapiens) (UniProt P51679); assay: as §2
T5 sequence (whole entry): T4 sequence (P51679 whole entry)

[9] = biological target: T6, C-C chemokine receptor type 1 (Homo sapiens) (UniProt P32246); assay: (§3) Binding affinity to CCR1
T6 sequence (whole entry): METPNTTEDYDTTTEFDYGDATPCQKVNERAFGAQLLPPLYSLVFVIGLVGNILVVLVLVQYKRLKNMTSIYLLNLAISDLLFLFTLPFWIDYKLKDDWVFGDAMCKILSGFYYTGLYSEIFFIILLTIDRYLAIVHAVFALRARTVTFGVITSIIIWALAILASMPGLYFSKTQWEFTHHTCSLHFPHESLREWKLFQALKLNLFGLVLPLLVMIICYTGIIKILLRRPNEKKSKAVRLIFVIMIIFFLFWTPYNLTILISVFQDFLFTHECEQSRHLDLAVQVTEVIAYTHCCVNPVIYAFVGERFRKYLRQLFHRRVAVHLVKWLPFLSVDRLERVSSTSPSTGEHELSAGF

[10] = biological target: T7, C-C chemokine receptor type 1 (Homo sapiens, UniProt P32246); assay: as §3
T7 sequence (P32246 whole entry): T6 sequence (whole entry)

[11] = Oral bioavailability in rat; format: ADME, organism-based; details: in vivo
[12] = Half life in rat; format: ADME, organism-based; details: in vivo
[13] = system: Monocyte; assay: Inhibition of MCP1-induced chemotaxis of human monocytes; format: functional, cell-based
Summary of the method: (§4)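 Human monocytes loaded with Calcein-AM in Hanks' buffer with 0.01% BSA, 37 °C, 30 min, then washed and resuspended in phenol red-free RPMI 1640 with 0.01% BSA. Migration toward MCP-1 measured in disposable 96-well chemotaxis plates (5.7 mm diameter wells), 1.5 × 10⁵ cells/well.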

[14] = biological target: T1, C-C chemokine receptor type 2; assay: Displacement of [125I]MCP1 from human CCR2 expressed in CHO cells; format: cell-based
Summary of the method: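 Competition binding: CHO cells stably expressing human CCR2b (5 × 10⁴) incubated with ¹²⁵I-hMCP-1 (20–50 pM) plus varied unlabeled competitor, 60 min, room temperature, in 50 mM HEPES, 5 mM MgCl₂, 1 mM CaCl₂, pH 7.4. Ended by filtration through polyethyleneimine-soaked GF/B filters, washed with 25 mM HEPES pH 7.5/500 mM NaCl. Values given as IC₅₀ or % inhibition at 1 µM.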

[15] = biological target: Substance-P receptor (Homo sapiens, UniProt P25103); assay: Binding affinity to human NK1 receptor
[16] = system: Rattus norvegicus; assay: Systemic level in rat at 3 mg/kg, po; format: ADME, organism-based; design: dose 3 mg/kg, route oral; details: in vivo
Summary of the method: (§5)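 Rats dosed orally at 3 mg/kg; drug levels in portal and systemic blood sampled at several time points to assess first-pass metabolism.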

[17] = Portal level in rat at 3 mg/kg, po after 1 hr; format: ADME, organism-based; design: dose 3 mg/kg, route oral; details: portal vein (blood or plasma not stated), read-out: Activity; summary of the method: as §5
[18] = biological target: T8, C-C chemokine receptor type 3 (Homo sapiens) (UniProt P51677); assay: (§6) Binding affinity to CCR3
T8 sequence (whole entry): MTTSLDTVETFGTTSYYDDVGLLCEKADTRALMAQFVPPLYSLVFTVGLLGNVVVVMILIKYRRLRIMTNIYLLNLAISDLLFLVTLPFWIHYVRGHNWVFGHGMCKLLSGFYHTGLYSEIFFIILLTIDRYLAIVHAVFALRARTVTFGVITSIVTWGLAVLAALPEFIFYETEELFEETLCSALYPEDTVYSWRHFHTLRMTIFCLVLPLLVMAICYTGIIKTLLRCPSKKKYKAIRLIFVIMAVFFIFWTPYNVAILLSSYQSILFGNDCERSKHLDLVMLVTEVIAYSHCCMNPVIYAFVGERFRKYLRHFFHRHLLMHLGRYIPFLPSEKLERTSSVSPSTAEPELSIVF

[19] = biological target: T9, C-C chemokine receptor type 3 (Homo sapiens, UniProt P51677); assay: as §6
T9 sequence (P51677 whole entry): T8 sequence (whole entry)

[20] = biological target: T10, Substance-K receptor (Homo sapiens) (UniProt P21452); assay: (§7) Binding affinity to human NK2 receptor
T10 sequence (whole entry): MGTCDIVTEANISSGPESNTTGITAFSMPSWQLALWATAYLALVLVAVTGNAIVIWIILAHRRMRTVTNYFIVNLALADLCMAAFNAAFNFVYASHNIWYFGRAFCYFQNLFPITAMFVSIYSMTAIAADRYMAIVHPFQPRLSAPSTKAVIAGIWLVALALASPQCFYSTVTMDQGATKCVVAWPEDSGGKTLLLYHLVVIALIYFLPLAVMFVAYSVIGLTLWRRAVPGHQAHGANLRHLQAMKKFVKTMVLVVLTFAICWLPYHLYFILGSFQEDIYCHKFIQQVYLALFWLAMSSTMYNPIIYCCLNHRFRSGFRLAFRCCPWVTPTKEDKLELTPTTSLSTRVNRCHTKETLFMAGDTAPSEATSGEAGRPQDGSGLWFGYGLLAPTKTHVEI

[21] = biological target: T11, Substance-K receptor (Homo sapiens, UniProt P21452); assay: as §7
T11 sequence (P21452 whole entry): T10 sequence (whole entry)

[22] = biological target: T1, C-C chemokine receptor type 2; assay: Binding affinity to CCR2 in human monocytes; format: cell-based
Summary of the method: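 Competition binding on human monocytes (2 × 10⁵ cells) incubated with ¹²⁵I-hMCP-1 (20–50 pM; 2200 Ci/mmol) and a range of unlabeled competitor concentrations. Buffer: 50 mM HEPES, 5 mM MgCl₂, 1 mM CaCl₂, pH 7.4, for 60 min at room temperature. Stopped by filtration through PEI-presoaked GF/B filters, washed with 25 mM HEPES pH 7.5 / 500 mM NaCl. Reported as IC50.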

[23] = system: Monocyte; assay: Inhibition of MCP1-induced chemotaxis of human monocytes at 10 uM; format: functional; summary of the method: as §4

T1 sequence (P41597 whole entry): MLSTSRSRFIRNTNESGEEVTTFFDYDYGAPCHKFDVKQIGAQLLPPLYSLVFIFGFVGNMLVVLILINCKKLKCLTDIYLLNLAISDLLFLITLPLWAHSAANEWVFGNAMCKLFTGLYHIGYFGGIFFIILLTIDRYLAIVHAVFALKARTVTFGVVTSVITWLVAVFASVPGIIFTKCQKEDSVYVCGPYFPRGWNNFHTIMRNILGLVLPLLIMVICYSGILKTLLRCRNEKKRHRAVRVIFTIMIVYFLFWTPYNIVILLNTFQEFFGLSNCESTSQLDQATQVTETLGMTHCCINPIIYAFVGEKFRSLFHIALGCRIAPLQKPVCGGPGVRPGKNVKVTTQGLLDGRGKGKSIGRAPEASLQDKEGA
Substance-P receptor, sequence (P25103 whole entry): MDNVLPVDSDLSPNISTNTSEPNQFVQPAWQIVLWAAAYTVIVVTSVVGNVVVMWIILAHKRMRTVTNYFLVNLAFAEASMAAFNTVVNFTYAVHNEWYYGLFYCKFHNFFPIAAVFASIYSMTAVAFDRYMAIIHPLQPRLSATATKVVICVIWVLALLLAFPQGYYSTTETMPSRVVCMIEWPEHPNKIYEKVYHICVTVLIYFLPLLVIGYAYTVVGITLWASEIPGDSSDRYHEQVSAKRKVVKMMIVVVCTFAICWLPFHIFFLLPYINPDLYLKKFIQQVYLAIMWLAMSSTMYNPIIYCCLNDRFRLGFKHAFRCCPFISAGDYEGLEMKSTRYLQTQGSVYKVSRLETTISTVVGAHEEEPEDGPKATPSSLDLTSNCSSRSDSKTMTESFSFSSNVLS
C-C chemokine receptor type 8, sequence (P51685 whole entry): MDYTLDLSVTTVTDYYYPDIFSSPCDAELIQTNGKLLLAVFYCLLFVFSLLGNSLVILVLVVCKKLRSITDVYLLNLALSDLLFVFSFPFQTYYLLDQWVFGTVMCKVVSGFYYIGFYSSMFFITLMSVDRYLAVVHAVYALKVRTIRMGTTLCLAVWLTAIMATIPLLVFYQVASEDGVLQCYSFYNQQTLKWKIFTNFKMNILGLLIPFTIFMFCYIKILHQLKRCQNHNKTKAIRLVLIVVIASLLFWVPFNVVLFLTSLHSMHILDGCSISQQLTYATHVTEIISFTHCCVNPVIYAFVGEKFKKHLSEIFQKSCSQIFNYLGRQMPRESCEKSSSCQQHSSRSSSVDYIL
C-C chemokine receptor type 5, sequence (P51681 whole entry): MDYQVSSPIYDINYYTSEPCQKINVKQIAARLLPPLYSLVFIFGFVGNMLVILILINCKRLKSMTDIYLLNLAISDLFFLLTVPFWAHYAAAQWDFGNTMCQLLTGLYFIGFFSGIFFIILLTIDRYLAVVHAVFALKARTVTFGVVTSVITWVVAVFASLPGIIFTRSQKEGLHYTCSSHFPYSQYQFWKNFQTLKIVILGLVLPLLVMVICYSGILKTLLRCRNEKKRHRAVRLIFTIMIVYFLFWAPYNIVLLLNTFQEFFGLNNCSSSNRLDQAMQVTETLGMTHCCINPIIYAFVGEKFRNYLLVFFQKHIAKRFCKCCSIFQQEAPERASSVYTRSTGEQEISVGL

- IC50 [1]: 50 nM
- IC50 [2]: > 1000 nM
- clearance [3]: 80 mL/min/kg
- Activity [4]: 15%
- IC50 [4]: > 1000 nM
- Activity [5]: 10%
- IC50 [6]: > 1000 nM
- IC50 [7]: > 2000 nM
- Activity [8]: 6%
- Activity [9]: -19%
- IC50 [10]: > 1000 nM
- bioavailability [11]: 4.5%
- half-life [12]: 1.8 h
- IC50 [13]: 9.6 nM
- IC50 [14]: 39 nM
- Activity [15]: 31%
- IC50 [15]: > 100 nM
- Activity [16]: < 20 ng/mL
- concentration at 1 h [17]: > 300 ng/mL
- Activity [18]: 2%
- IC50 [19]: > 1000 nM
- Activity [20]: 20%
- IC50 [21]: > 1000 nM
- IC50 [22]: 30 nM
Structure (SMILES): O=C(NCc1cc(C(F)(F)F)cc(C(F)(F)F)c1)[C@@H](NCCN1CCCCC1)c1ccsc1

Structure (SMILES): CN(CCN1CCCCC1)c1ccc(-c2nc3cc(Cl)c(Cl)cc3[nH]2)cc1
- inhibition at 10 µM [23]: 100%
